Data as given in ChEMBL document CHEMBL1153736, “Application of ring-closing metathesis macrocyclization to the development of Tsg101-binding antagonists” (Bioorg Med Chem Lett, 2010).
Numbered stars: 1 amine (or outer) side, 2 acyl side, 3 side chain; on linkers, the order of the positions; unused ones are H or OH. Bridge positions count the residues as written; N and C are the ends. Square brackets hold non-standard residues; d marks the D form. Peptide text beside a SMILES is read from it. * marks the point of attachment. Fluorescein(5-NHCS) = O=C1OC2(c3ccc(O)cc3Oc3cc(O)ccc32)c2cc(NC(=S)*)ccc21; Gly(N-but-3-enyl) = O=C(CN(CCC=[*:3])[*:1])[*:2]; X3 = O=C(CN(CCCCCCC=[*:3])[*:1])[*:2]; X1 = O=C(CN(CCCC=[*:3])[*:1])[*:2]; X2 = O=C(CN(CC=[*:3])[*:1])[*:2]; NAllylGly = C=CCNCC(=O)O; Ava = NCCCCC(=O)O

Tests used:
[1] = target: T1, Tumor susceptibility gene 101 protein (Homo sapiens, UniProt Q99816); assay: Binding affinity to ubiquitin E2 variant domain of human Tsg101 by fluorescent anisotropy
T1 sequence (Q99816 whole entry): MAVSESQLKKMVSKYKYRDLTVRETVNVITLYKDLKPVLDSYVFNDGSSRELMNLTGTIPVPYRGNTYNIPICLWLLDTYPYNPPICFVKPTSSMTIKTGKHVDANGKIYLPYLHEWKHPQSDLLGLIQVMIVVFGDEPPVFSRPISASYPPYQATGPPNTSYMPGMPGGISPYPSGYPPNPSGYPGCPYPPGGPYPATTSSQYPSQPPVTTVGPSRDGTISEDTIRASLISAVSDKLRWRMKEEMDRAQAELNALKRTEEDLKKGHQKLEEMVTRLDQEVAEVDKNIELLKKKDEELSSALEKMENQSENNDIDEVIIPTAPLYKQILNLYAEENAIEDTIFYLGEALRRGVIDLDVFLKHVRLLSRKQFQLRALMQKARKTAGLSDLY

HeLa = assay: Cellular uptake in human HeLa cells assessed as fluorescence intensity by FACS analysis relative to control; assay type: ADME, cell-based; settings: in the assay text read “fluorescence microscopy” for “FACS analysis”
Procedure, shortened: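 Uptake of FITC-tagged peptide-peptoid hybrids was measured by fluorescence microscopy. The value is the average fluorescence intensity of treated cells, quantified from at least 20 cells taken from 4–6 fields, each field holding about 5 cells.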

Row | SMILES | Kd [1] [µM] | Drug uptake (HeLa) [%]
1 | C[C@@H]1NC(=O)[C@H]([C@@H](C)O)NC(=O)[C@@H]2CCCN2C(=O)CN(C(=O)[C@@H]2CCCN2C(=O)CCCCNC(=S)Nc2ccc3c(c2)C2(OC3=O)c3ccc(O)cc3Oc3cc(O)ccc32)CC/C=C\CN(CC(=O)N[C@@H](CCC(=O)O)C(N)=O)C(=O)[C@@H]2CCCN2C(=O)[C@@H]2CCCN2C1=O ({Fluorescein(5-NHCS)-Ava}-P[Gly(N-but-3-enyl)]PTAPP[X2]E-NH2; staple (Z) 2-8) | 171 | –
2 | C=CCN(CC(=O)N1CCC[C@H]1C(=O)N[C@H](C(=O)N[C@@H](C)C(=O)N1CCC[C@H]1C(=O)N1CCC[C@H]1C(=O)N(CC=C)CC(=O)N[C@@H](CCC(=O)O)C(N)=O)[C@@H](C)O)C(=O)[C@@H]1CCCN1C(=O)CCCCNC(=S)Nc1ccc2c(c1)C1(OC2=O)c2ccc(O)cc2Oc2cc(O)ccc21 ({Fluorescein(5-NHCS)-Ava}-P[NAllylGly]PTAPP[NAllylGly]E-NH2) | 590 | 74
3 | C[C@@H]1NC(=O)[C@H]([C@@H](C)O)NC(=O)[C@@H]2CCCN2C(=O)[C@H](CCC(=O)O)NC(=O)CN(C(=O)CCCCNC(=S)Nc2ccc3c(c2)C2(OC3=O)c3ccc(O)cc3Oc3cc(O)ccc32)CCCC/C=C\CN(CC(N)=O)C(=O)[C@H](CCC(=O)O)NC(=O)[C@@H]2CCCN2C(=O)[C@@H]2CCCN2C1=O | > 500 | –
4 | C[C@@H]1NC(=O)[C@H]([C@@H](C)O)NC(=O)[C@@H]2CCCN2C(=O)CN(C(=O)[C@@H]2CCCN2C(=O)CCCCNC(=S)Nc2ccc3c(c2)C2(OC3=O)c3ccc(O)cc3Oc3cc(O)ccc32)CCCC=CCN(CC(=O)N[C@@H](CCC(=O)O)C(N)=O)C(=O)[C@@H]2CCCN2C(=O)[C@@H]2CCCN2C1=O ({Fluorescein(5-NHCS)-Ava}-P[X1]PTAPP[X2]E-NH2; staple 2-8) | > 500 | –
5 | C[C@@H]1NC(=O)[C@H]([C@@H](C)O)NC(=O)[C@@H]2CCCN2C(=O)[C@H](CCC(=O)O)NC(=O)CN(C(=O)CCCCNC(=S)Nc2ccc3c(c2)C2(OC3=O)c3ccc(O)cc3Oc3cc(O)ccc32)C/C=C\CCCCCCN(CC(=O)N[C@@H](CCC(=O)O)C(N)=O)C(=O)[C@@H]2CCCN2C(=O)[C@@H]2CCCN2C1=O ({Fluorescein(5-NHCS)-Ava}-[X2]EPTAPP[X3]E-NH2; staple (Z) 1-8) | > 500 | –
